The values below come from ChEMBL document CHEMBL2163271, “Antitumor agents 295. E-ring hydroxylated antofine and cryptopleurine analogues as antiproliferative agents: design, synthesis, and mechanistic studies” (J Med Chem, 2012).

For orientation: IC50 means the concentration that inhibits the measured activity by half.

The source made the active and inactive calls. The calls are words filed in the database; no cut-off is given here.

Assay [1] concerns A549. Briefly: Cytotoxicity against human A549 cells after 2 hrs by methylene blue staining-based spectrophotometric analysis. The assay is classed as functional, cell-based. The note with it: A549, 2 h.
For assay [2], the system named is KB. Description: Cytotoxicity against human KB cells after 2 hrs by methylene blue staining-based spectrophotometric analysis. The assay is classed as functional, cell-based.
The test system of assay [3] is DU-145. Description: Cytotoxicity against human DU145 cells after 2 hrs by methylene blue staining-based spectrophotometric analysis. It counts as functional, cell-based. The settings on record: DU-145, 2 h.
Assay [4] can be described thus: Cytotoxicity against human KBVIN cells overexpressing P-gp after 2 hrs by methylene blue staining-based spectrophotometric analysis. The assay is classed as functional, cell-based.
Assay [5] deals with SK-BR-3. Briefly: Cytotoxicity against human SKBR3 cells after 2 hrs by methylene blue staining-based spectrophotometric analysis. The assay is classed as functional, cell-based. The note with it: SK-BR-3, 2 h.
Assay [6] concerns A549. Description: Cytotoxicity against human A549 cells assessed as cell viability after 48 hrs by SRB assay. It counts as functional, cell-based. The settings on record: A549, 48 h. On the technique in general: In SRB staining, fixed cells bind dye roughly in proportion to their protein.
Assay [7] concerns MRC5. Description: Cytotoxicity against human MRC5 cells assessed as cell viability after 48 hrs by SRB assay. The note with it: MRC5, 48 h. The assay is classed as functional, cell-based.
The test system of assay [8] is HCT-8. Briefly: Cytotoxicity against human HCT8 cells after 2 hrs by methylene blue staining-based spectrophotometric analysis. The assay is classed as functional, cell-based. The settings on record: HCT-8, 2 h.
A short description of assay [9]: Cytotoxicity against human PC9IR cells assessed as cell viability after 48 hrs by SRB assay. The assay is classed as functional, cell-based. A digest of the protocol:
(§1)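 Human NSCLC lines (CL1-0, CL1-5, PC9, PC9IR) exposed to increasing compound concentrations for 48 h. Growth read by sulforhodamine B (SRB) staining, with IC50 in nM taken from the dose-response.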

Assay [10] in a line: Cytotoxicity against human CL1-5 cells assessed as cell viability after 48 hrs by SRB assay. It counts as functional, cell-based. The note with it: CL1-5, 48 h. In short, it runs like this: as §1
Assay [11] in a line: Cytotoxicity against human CL1-0 cells assessed as cell viability after 48 hrs by SRB assay. It counts as functional, cell-based. The settings on record: CL1-0, 48 h. A digest of the protocol: as §1
The subject of assay [12] is PC-9. Briefly: Cytotoxicity against human PC9 cells assessed as cell viability after 48 hrs by SRB assay. It counts as functional, cell-based. The note with it: PC-9, 48 h. In short, it runs like this:
as §1

Assay [13] relates to A549. Briefly: Downregulation of beta-catenin protein expression in human A549 cells at 3.6 to 100 nM after 48 hrs by Western blot analysis. For orientation: A western blot detects proteins with antibodies after separation by electrophoresis.
Assay [14] deals with A549. Description: Downregulation of HSP90 protein expression in human A549 cells at 3.6 to 100 nM after 48 hrs by Western blot analysis. The assay is classed as functional, cell-based. In short, it runs like this:
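A549 cells treated with graded compound concentrations for 48 h. Whole-cell extracts were immunoblotted with antibody against HSP90.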

Assay [15] deals with A549. Briefly: Downregulation of cyclin D protein expression in human A549 cells at 3.6 to 100 nM after 48 hrs by Western blot analysis. It counts as functional, cell-based.

Regarding `COc1ccc2c3c(c4cc(OC)c(OC)cc4c2c1)C[C@H]1[C@@H](O)CCN1C3`, the IC50 in assay [1] is 2810 nM; in assay [2], 1830 nM; in [3], 3200 nM; in assay [4], 3420 nM.

In the case of `COc1ccc2c3c(c4cc(OC)c(OC)cc4c2c1)C[C@H]1C[C@@H](O)[C@H](O)CN1C3`, the IC50 was 14500 nM in assay [1], 17500 nM in [2], 1710 nM in [3] and 12600 nM in assay [4].

Turning to `COc1ccc2c3c(c4cc(OC)c(OC)cc4c2c1)C[C@H]1C[C@@H](OC)CCN1C3`, the IC50 in assay [1] came out at 7110 nM; in assay [2], 5240 nM; in [3], 3570 nM; in assay [4], 3690 nM.

For `COc1ccc2c3c(c4cc(OC)c(OC)cc4c2c1)C[C@H]1C[C@H](O)CN1C3`, the IC50 in assay [1] worked out at 2270 nM; in assay [2] it was 1810 nM; in assay [3], 1800 nM; in [4], 2210 nM.

Turning to `COc1ccc2c3c(c4cc(OC)c(OC)cc4c2c1)C[C@H]1CC[C@@H](O)CN1C3`, the concentration for half-maximal inhibition (IC50) in assay [1] amounted to 82 nM; in assay [2], 33 nM; in assay [3], 66 nM; in assay [4] it was 45 nM; in assay [5] it was 348 nM.

`COc1ccc2c3c(c4cc(OC)c(OC)cc4c2c1)C[C@H]1CC(=O)CCN1C3`: the IC50 stood at 28 nM in [1], 50 nM in assay [2], 45 nM in assay [3] and 43 nM in [4].

In the case of `COc1ccc2c3c(c4cc(OC)c(OC)cc4c2c1)C[C@H]1COCCN1C3`, the IC50 in assay [6] is 40 nM; in assay [7], 252 nM.

As for `COc1ccc2c3c(c4cc(OC)c(OC)cc4c2c1)C[C@H]1C[C@H](O)[C@@H](O)CN1C3`, the IC50 in assay [1] was 550 nM; in assay [2], 840 nM; in [3], 600 nM; in [4], 2170 nM.

For `COc1ccc2c3c(c4cc(OC)c(OC)cc4c2c1)C[C@H]1C[C@@H](O)CCN1C3`, the IC50 in assay [1] worked out at 72 nM; in assay [2], 43 nM; in assay [3] it was 59 nM; in [4], 78 nM; in assay [5], 295 nM.

In the case of `CC[C@@]1(O)CCN2Cc3c(c4cc(OC)c(OC)cc4c4cc(OC)ccc34)C[C@H]2C1`, the half-inhibitory concentration (IC50) in [1] was found to be 990 nM; in [2], 920 nM; in assay [3], 770 nM; in assay [4], 870 nM.

Consider `COc1ccc2c3c(c4cc(OC)c(OC)cc4c2c1)C[C@H]1CCC(=O)CN1C3`, for which the IC50 in assay [1] was 910 nM; in assay [2], 734 nM; in [3], 1700 nM; in assay [4], 1480 nM; in [5], 3340 nM.

Regarding `COc1ccc2c3c(c4cc(OC)c(OC)cc4c2c1)C[C@H]1CC(=O)CN1C3`, the half-maximal inhibitory concentration (IC50) is 290 nM in [1], 500 nM in [2], 710 nM in assay [3] and 430 nM in [4].

Take `COc1ccc2c3c(c4cc(OC)c(OC)cc4c2c1)C[C@H]1C[C@@H](O)CN1C3`: the IC50 in assay [1] stood at 610 nM; in assay [2], 780 nM; in assay [3], 700 nM; in [4], 640 nM.

With `COc1ccc2c3c(c4cc(OC)c(OC)cc4c2c1)C[C@H]1CCCN1C3` [(-)-ANTOFINE], the half-inhibitory concentration (IC50) in assay [4] turned out to be 25 nM.

As for `COc1ccc2c3c(c4cc(OC)c(OC)cc4c2c1)C[C@H]1CCCCN1C3` [CRYPTOPLEURINE], the IC50 in assay [8] turned out to be 1.91 nM; in [1], 1.38 nM; in assay [6], 1.9 nM; in assay [2], 1.51 nM; in assay [9], 6.8 nM; in [10], 1.8 nM. The 50% inhibitory concentration (IC50) is 1.59 nM in assay [3], 5 nM in [11], 5.5 nM in assay [12] and 14 nM in assay [7]. Besides, the outcome in assay [13], in assay [14] and in assay [15] was Active.

In the case of `COc1ccc2c3c(c4cc(OC)c(OC)cc4c2c1)C[C@H]1[C@H](O)CCN1C3`, the IC50 stood at 270 nM in [1], 500 nM in [2], 850 nM in assay [3] and 640 nM in assay [4].

In the case of `COc1ccc2c3c(c4cc(OC)c(OC)cc4c2c1)C[C@H]1[C@H](O)CCCN1C3`, the IC50 stood at 69 nM in [1], 300 nM in assay [2], 200 nM in assay [3] and 120 nM in assay [4].

On to `COc1ccc2c3c(c4cc(OC)c(OC)cc4c2c1)C[C@H]1C[C@H](OC)CCN1C3`, for which the half-maximal inhibitory concentration (IC50) in assay [1] came out at 25 nM; in assay [2] it was 100 nM; in [3] it was 56 nM; in [4], 66 nM.

For `COc1ccc2c3c(c4cc(OC)c(OC)cc4c2c1)C[C@H]1CC[C@H](O)CN1C3`, the IC50 in [1] is 2510 nM; in assay [2], 2250 nM; in [3], 2250 nM; in [4] it was 3070 nM; in [5] it was 6440 nM.

Turning to `COc1ccc2c3c(c4cc(OC)c(OC)cc4c2c1)C[C@H]1[C@@H](O)CCCN1C3`, the IC50 in [1] was 10 nM; in assay [2], 25 nM; in [3], 33 nM; in assay [4], 25 nM.

For the molecule `COC1=C[C@@H]2Cc3c(c4ccc(OC)cc4c4cc(OC)c(OC)cc34)CN2C1`, the IC50 in assay [1] was determined as 5970 nM; in [2], 12000 nM; in assay [3] it was 10300 nM; in assay [4] it was 2640 nM.
